Tested on: HepG2
Test: Induction of LDLR mRNA expression in human HepG2 cells after 12 hrs by RT-PCR assay relative to untreated control
Format: functional
Method in brief: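 HepG2 cells kept in RPMI-1640 with 10% FBS, moved 24 h before dosing to 10% LPDS, then at ~80% confluence to RPMI-1640 with 0.5% LPDS plus compound (5.0 µg/mL in table; concentrations as indicated in figure), 12 h, 37 °C. Total RNA reverse-transcribed, TaqMan real-time PCR, comparative CT method with GAPDH reference; fold of untreated cells (=1); mean of three experiments.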

Row | Structure (SMILES) | fold change (FC)
1 | COc1ccc2c(c1OC)C[N+]1(C)CCc3cc4c(cc3C1C2)OCO4.[I-] (stereo not given) | 1.1
2 | CCOc1cc2c(cc1O)-c1cc3ccc(OC)c(OC)c3c[n+]1CC2.[Br-] | 0.9
3 | CCCOc1cc2c(cc1OCCC)-c1cc3ccc(OC)c(OC)c3c[n+]1CC2.[Br-] | 0.9
4 | COc1ccc2cc3[n+](cc2c1OC)CCc1cc(OCc2ccccc2)c(OCc2ccccc2)cc1-3.[Br-] | 1
5 | CCCCc1c2[n+](cc3c(OC)c(OC)ccc13)CCc1cc3c(cc1-2)OCO3.[Cl-] | 0.9
6 | CCCCCCc1c2[n+](cc3c(OC)c(OC)ccc13)CCc1cc3c(cc1-2)OCO3.[Cl-] | 1
7 | CCCCc1c2[n+](cc3cc(OC)c(OC)cc13)CCc1cc3c(cc1-2)OCO3.[Cl-] | 0.9
8 | CCCc1c2[n+](cc3c(OC)c(OC)ccc13)CCc1cc3c(cc1-2)OCO3.[Cl-] | 0.9
9 | COc1cc2c[n+]3c(c(Cc4ccccc4)c2cc1OC)-c1cc2c(cc1CC3)OCO2.[Br-] | 1
10 | COc1cc2c[n+]3c(c(C)c2cc1OC)-c1cc2c(cc1CC3)OCO2.[Cl-] | 0.9
11 | COc1ccc2c(C)c3[n+](cc2c1OC)CCc1cc2c(cc1-3)OCO2.[Cl-] | 1.1
12 | CCc1c2[n+](cc3c(OC)c(OC)ccc13)CCc1cc3c(cc1-2)OCO3.[Cl-] | 1.04
13 | COc1ccc2c(c1OC)C[N+]1(CCO)CCc3cc4c(cc3C1C2)OCO4.[Br-] (stereo not given) | 1.2
14 | CCCC[N+]12CCc3cc4c(cc3C1Cc1ccc(OC)c(OC)c1C2)OCO4.[Br-] (stereo not given) | 1.1
15 | CCOC(=O)C[N+]12CCc3cc4c(cc3C1Cc1ccc(OC)c(OC)c1C2)OCO4.[Br-] (stereo not given) | 0.8

— ChEMBL document CHEMBL1140862, “Berberine analogues as a novel class of the low-density-lipoprotein receptor up-regulators: synthesis, structure-activity relationships, and cholesterol-lowering efficacy” (J Med Chem, 2009)
